Experimental data from different studies.
Compare with care: the assays were run in different laboratories.
Medium: plasma

CCCCCn1cc(C(=O)Nc2cccc3ccccc23)c2ccccc21 — AUC(0-t) (male Long-Evans rat; intraperitoneal, 3 mg/kg): 4240 ng·h/mL
Cl.Cl.O=C(CCN1CCCCC1)c1ccc(-c2ccc(C(=O)CCN3CCCCC3)cc2)cc1 — AUC(0-t) (Sprague-Dawley rat; intravenous, 5 mg/kg): 251 ng·h/mL
[2H]C([2H])([2H])n1cc2cc(Nc3nc(=O)n(Cc4ncn(C)n4)c(=O)n3Cc3cc(F)c(F)cc3F)c(Cl)cc2n1 — AUC(0-t) (male Sprague-Dawley rat; oral, 25 mg/kg): 334000 ng·h/mL
CCCCCn1nc(C(=O)Nc2cccc3ccccc23)c2ccccc21 — AUC(0-t) (male Long-Evans rat; intraperitoneal, 3 mg/kg): 304 ng·h/mL
CC(C)(C)[C@H](NC(=O)[C@H](CCONC(=N)N)NC(=O)Cc1ccc(CNC(=N)N)cc1)C(=O)N[C@@H](CCONC(=N)N)C(=O)NCc1ccc(C(=N)N)cc1 — AUC(0-t) (male Sprague-Dawley rat; intraperitoneal, 2.5 mg/kg): 9350 ng·h/mL
CN(C)C(=O)Oc1cc(OC(=O)N(C)C)cc(-c2cc3ccc(O)cc3o2)c1 — AUC(0-inf) (male rat; oral, 5 mg/kg): 26.2 ng·h/mL
COC(=O)C(NC(=O)c1cn(CCCCCF)c2ccccc12)C(C)(C)C (stereo not drawn) — AUC(0-t) (male Sprague-Dawley rat; subcutaneous, 100 µg/kg): 17 ng·h/mL
CCC[C@@](N)(CO)CCc1ccc(OCCCCCC(C)C)cc1 — AUC(0-t) (rat; oral, 30 mg/kg): 6.18 µM·h
Cn1cnc(Cn2c(=O)[nH]/c(=N\c3cc4cn(C)nc4cc3Cl)n(Cc3cc(F)c(F)cc3F)c2=O)n1 — AUC(0-t) (male Sprague-Dawley rat; intravenous, 5 mg/kg): 81000 ng·h/mL
N=c1c2c(-c3ccccc3)c(-c3ccccc3)n(Cc3ccccc3)c2ncn1[C@H]1CC[C@H](O)CC1 — AUC(0-inf) (male Sprague-Dawley rat; oral, 2 mg/kg, single dose): 1500 ng·h/mL
[2H]C([2H])(c1cc(F)c(F)cc1F)n1c(=O)n(Cc2ncn(C)n2)c(=O)[nH]/c1=N\c1cc2cn(C)nc2cc1Cl — AUC(0-t) (male Sprague-Dawley rat; intravenous, 5 mg/kg): 78000 ng·h/mL
O=C([O-])C(=O)[O-].[NH-][C@@H]1CCCC[C@H]1[NH-].[Pt+4] (relative stereo) — AUC(0-inf) (rat; oral, 10 mg/kg): 170 ng·h/mL
